What was measured:
Format in all cases: functional
RPMI-8226 = test: Cytotoxicity against human RPMI8226 cells assessed as cell growth at 0.1 uM after 48 hrs by sulforhodamine B assay; conditions: RPMI-8226, 48 h, read-out: Activity
SR = test: Cytotoxicity against human SR cells assessed as cell growth at 0.1 uM after 48 hrs by sulforhodamine B assay; conditions: read-out: Activity
HCT-116 = test: Cytotoxicity against human HCT116 cells assessed as cell growth at 0.1 uM after 48 hrs by sulforhodamine B assay; conditions: HCT-116, 48 h, read-out: Activity
Procedure, shortened: (§1)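 Five-dose NCI panel run at 0.01, 0.1, 1, 10 and 100 µM. Cells were in RPMI 1640 with 5% FBS and 2 mM L-glutamine, seeded at 5000–40,000 cells/well and pre-incubated 24 h. Drug was diluted from a DMSO stock into medium with 50 µg/ml gentamicin. Exposure was 48 h at 37 °C, 5% CO2. Cells were fixed with cold TCA and stained with 0.4% SRB, read at 515 nm. Percent growth came from time-zero, control and test absorbances.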

SF-295 = test: Cytotoxicity against human SF295 cells assessed as cell growth at 0.1 uM after 48 hrs by sulforhodamine B assay; conditions: SF-295, 48 h, read-out: Activity
M14 = test: Cytotoxicity against human M14 cells assessed as cell growth at 100 uM after 48 hrs by sulforhodamine B assay; conditions: M14, 48 h, read-out: Activity
ACHN [1] = test: Cytotoxicity against human ACHN cells assessed as cell growth at 100 uM after 48 hrs by sulforhodamine B assay; conditions: read-out: Activity
Procedure, shortened: (§2)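 NCI-60 five-dose screen. Cells were grown in RPMI 1640 with 5% FBS and 2 mM L-glutamine and preincubated 24 h. Compound (DMSO stock) was tested at 0.01, 0.1, 1, 10 and 100 µM for 48 h at 37 °C. Cells were fixed in situ with cold TCA (final 10%) and stained with 0.4% SRB. A515 was read, and percent growth was calculated against time-zero and control plates.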

MCF7 = test: Cytotoxicity against human MCF7 cells assessed as cell growth at 0.1 uM after 48 hrs by sulforhodamine B assay; conditions: MCF7, 48 h, read-out: Activity
BT-549 = test: Cytotoxicity against human BT549 cells assessed as cell growth at 0.1 uM after 48 hrs by sulforhodamine B assay; conditions: BT-549, 48 h, read-out: Activity; procedure, shortened: as §2
T47D = test: Cytotoxicity against human T47D cells assessed as cell growth at 0.1 uM after 48 hrs by sulforhodamine B assay; conditions: read-out: Activity
SF-268 = test: Cytotoxicity against human SF268 cells assessed as cell growth at 1 uM after 48 hrs by sulforhodamine B assay; conditions: SF-268, 48 h, read-out: Activity
OVCAR-4 = test: Cytotoxicity against human OVCAR4 cells assessed as cell growth at 1 uM after 48 hrs by sulforhodamine B assay; conditions: OVCAR-4, 48 h, read-out: Activity
DU-145 = test: Cytotoxicity against human DU145 cells assessed as cell growth at 1 uM after 48 hrs by sulforhodamine B assay; conditions: DU-145, 48 h, read-out: Activity; procedure, shortened: as §2
SK-MEL-5 = test: Cytotoxicity against human SK-MEL-5 cells assessed as cell growth at 10 uM after 48 hrs by sulforhodamine B assay; conditions: SK-MEL-5, 48 h, read-out: Activity
A498 = test: Cytotoxicity against human A498 cells assessed as cell growth at 10 uM after 48 hrs by sulforhodamine B assay; conditions: A498, 48 h, read-out: Activity; procedure, shortened: as §2
NCI-H460 = test: Cytotoxicity against human NCI-H460 cells assessed as cell growth at 10 '-5 M after 48 hrs by sulforhodamine B assay; conditions: NCI-H460, 48 h, read-out: Activity
SNB-75 = test: Cytotoxicity against human SNB75 cells assessed as cell growth at 10 '-5 M after 48 hrs by sulforhodamine B assay; conditions: SNB-75, 48 h, read-out: Activity
MDA-MB-468 = test: Cytotoxicity against human MDA-MB-468 cells assessed as cell growth at 10 '-5 M after 48 hrs by sulforhodamine B assay; conditions: MDA-MB-468, 48 h, read-out: Activity
786-0 = test: Growth inhibition of human 786-0 cells after 48 hrs by sulforhodamine B assay; conditions: 786-0, 48 h; for CC50: read-out: LC50 (the source's name)
Procedure, shortened: (§3)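 Cells were in RPMI 1640 with 5% FBS and pre-incubated 24 h. Read-out was TCA fixation, SRB staining and absorbance at 515 nm. GI50 was the concentration where [(Ti−Tz)/(C−Tz)]×100 = 50, taken from log concentration vs % growth curves. It is given as ">" the top concentration when not reached.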

ACHN [2] = test: Growth inhibition of human ACHN cells after 48 hrs by sulforhodamine B assay; conditions: for CC50: read-out: LC50 (the source's name); procedure, shortened: as §3
CAKI-1 = test: Growth inhibition of human Caki1 cells after 48 hrs by sulforhodamine B assay; conditions: CAKI-1, 48 h; for CC50: read-out: LC50 (the source's name)
Procedure, shortened: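 Adherent NCI-60 lines were grown in RPMI 1640 with 5% FBS and 2 mM L-glutamine, plated at 5000–40,000 cells/well and preincubated 24 h. They were then exposed to five concentrations (0.01–100 µM, from a DMSO stock) for 48 h at 37 °C, 5% CO2. Cells were fixed with cold TCA (10% final, 60 min, 4 °C) and stained with 0.4% SRB. Dye was solubilized in 10 mM Tris base and A515 read. GI50 was derived from time-zero, control and treated absorbances.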

MOLT-4 = test: Cytotoxicity against human MOLT4 cells assessed as cell growth at 0.01 uM after 48 hrs by sulforhodamine B assay; conditions: MOLT-4, 48 h, read-out: Activity
HOP-62 = test: Cytotoxicity against human HOP62 cells assessed as cell growth at 0.01 uM after 48 hrs by sulforhodamine B assay; conditions: HOP-62, 48 h, read-out: Activity; procedure, shortened: as §1
KM12 = test: Cytotoxicity against human KM12 cells assessed as cell growth at 0.01 uM after 48 hrs by sulforhodamine B assay; conditions: KM12, 48 h, read-out: Activity
LOX IMVI = test: Cytotoxicity against human LOXIMVI cells assessed as cell growth at 0.01 uM after 48 hrs by sulforhodamine B assay; conditions: read-out: Activity
UACC-257 = test: Cytotoxicity against human UACC257 cells assessed as cell growth at 0.01 uM after 48 hrs by sulforhodamine B assay; conditions: UACC-257, 48 h, read-out: Activity
NCI-H23 = test: Cytotoxicity against human NCI-H23 cells assessed as cell growth at 10 '-5 M after 48 hrs by sulforhodamine B assay; conditions: NCI-H23, 48 h, read-out: Activity

SMILES | growth at 0.1 µM (RPMI-8226) [%] | growth at 0.1 µM (SR) [%] | growth at 0.1 µM (HCT-116) [%] | growth at 0.1 µM (SF-295) [%] | growth at 100 µM (M14) [%] | growth at 100 µM (ACHN [1]) [%] | growth at 0.1 µM (MCF7) [%] | growth at 0.1 µM (BT-549) [%] | growth at 0.1 µM (T47D) [%] | growth at 1 µM (SF-268) [%] | growth at 1 µM (OVCAR-4) [%] | growth at 1 µM (DU-145) [%] | growth at 10 µM (SK-MEL-5) [%] | growth at 10 µM (A498) [%] | growth at 10 µM (NCI-H460) [%] | growth at 10 µM (SNB-75) [%] | growth at 10 µM (MDA-MB-468) [%] | GI50 (786-0) [nM] | TGI (786-0) [nM] | CC50 (786-0) [µM] | also measured
Cc1ccc2nc(Nc3c(C)cccc3C)sc2c1 | 100 | 99 | 103 | 88 | 53 | 49 | 92 | 99 | 96 | 79 | 71 | 94 | 33 | -1 | 22.7 | -15.5 | 2.04 | > 100000 | > 100000 | > 100 | GI50 (ACHN [2]): 76.6 µM; TGI (ACHN [2]): > 100000 nM; CC50 (ACHN [2]): > 100 µM; GI50 (CAKI-1): 564 nM; TGI (CAKI-1): > 100000 nM; CC50 (CAKI-1): > 100 µM; growth at 0.01 µM (MOLT-4): 104%; growth at 0.01 µM (HOP-62): 109%; growth at 0.01 µM (KM12): 101%; growth at 0.01 µM (LOX IMVI): 94%; growth at 0.01 µM (UACC-257): 101%; growth at 10 µM (NCI-H23): 57.5%
Clc1cccc(Cl)c1Nc1nc2cccc(Cl)c2s1 | 97 | 101 | 99 | 82 | -56 | -100 | 87 | 101 | 102 | 62 | 44 | 75 | -95 | -97 | -57.9 | -26.9 | -25.6 | 1030 | 2280 | 5.03 | GI50 (ACHN [2]): 1.15 µM; TGI (ACHN [2]): 2380 nM; CC50 (ACHN [2]): 4.92 µM; GI50 (CAKI-1): 259 nM; TGI (CAKI-1): 1460 nM; CC50 (CAKI-1): 4.23 µM; growth at 0.01 µM (MOLT-4): 107%; growth at 0.01 µM (HOP-62): 104%; growth at 0.01 µM (KM12): 99%; growth at 0.01 µM (LOX IMVI): 94%; growth at 0.01 µM (UACC-257): 102%; growth at 10 µM (NCI-H23): -10.5%
